{
  "source": "ChEMBL document CHEMBL3045540",
  "about": "“Naphthalenones from a Perenniporia sp. inhabiting the larva of a phytophagous weevil, Euops chinesis” (2012)",
  "key": {"Verticillium albo-atrum [1]": {"tested_on": "Verticillium albo-atrum", "test": "Antifungal activity against Verticillium albo-atrum CGMCC 3.4306 at 20 ug/ml after 48 hr by Alamar blue assay", "format": "functional, organism-based"}, "Alternaria longipes [2]": {"tested_on": "Alternaria longipes", "test": "Antifungal activity against Alternaria longipes CGMCC 3.2875 at 20 ug/ml after 48 hr by Alamar blue assay", "format": "functional, organism-based"}, "Fusarium graminearum [3]": {"tested_on": "Fusarium graminearum", "test": "Antifungal activity against Fusarium graminearum CGMCC 3.2873 at 20 ug/ml after 48 hr by Alamar blue assay", "format": "functional, organism-based"}, "Fusarium verticillioides [4]": {"tested_on": "Fusarium verticillioides", "test": "Antifungal activity against Fusarium verticillioides CGMCC 3.2835 at 20 ug/ml after 48 hr by Alamar blue assay", "format": "functional, organism-based"}, "Fusarium oxysporum [5]": {"tested_on": "Fusarium oxysporum", "test": "Antifungal activity against Fusarium oxysporum CGMCC 3.2830 at 20 ug/ml after 48 hr by Alamar blue assay", "format": "functional, organism-based"}, "Fusarium oxysporum [6]": {"tested_on": "Fusarium oxysporum", "test": "Antifungal activity against Fusarium oxysporum CGMCC 3.2830 after 48 hr by Alamar blue assay", "format": "functional", "conditions": "CGMCC 3.2830, 48 h", "outline": "(§1)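 NCCLS-based broth microdilution, run in triplicate. Fungi were kept on PDA, and the inoculum was grown in broth at 28 °C for 48 h, then set to a final 10^4 hyphae/mL in PDB. Samples were serially diluted from a 10 mg/mL DMSO stock, with 10% Alamar blue as indicator, and incubated at 28 °C for 48 h. Fluorescence was read at 544/590 nm. MIC was the lowest concentration giving complete growth inhibition.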"}, "Fusarium verticillioides [7]": {"tested_on": "Fusarium verticillioides", "test": "Antifungal activity against Fusarium verticillioides CGMCC 3.2835 after 48 hr by Alamar blue assay", "format": "functional", "conditions": "CGMCC 3.2835, 48 h", "outline": "as §1"}, "Verticillium albo-atrum [8]": {"tested_on": "Verticillium albo-atrum", "test": "Antifungal activity against Verticillium albo-atrum CGMCC 3.4306 after 48 hr by Alamar blue assay", "format": "functional", "conditions": "CGMCC 3.4306, 48 h", "outline": "as §1"}, "Fusarium graminearum [9]": {"tested_on": "Fusarium graminearum", "test": "Antifungal activity against Fusarium graminearum CGMCC 3.2873 after 48 hr by Alamar blue assay", "format": "functional", "conditions": "CGMCC 3.2873, 48 h", "outline": "as §1"}, "Alternaria longipes [10]": {"tested_on": "Alternaria longipes", "test": "Antifungal activity against Alternaria longipes CGMCC 3.2875 after 48 hr by Alamar blue assay", "format": "functional", "conditions": "CGMCC 3.2875, 48 h", "outline": "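Run in triplicate per NCCLS recommendations. The strain was grown on PDA, and inoculum came from broth cultures (28 °C, 48 h), with a final suspension of 10^4 hyphae/mL in PDB. Samples were serially diluted from a 10 mg/mL DMSO stock, with 10% Alamar blue as indicator. After 28 °C for 48 h, fluorescence was read at Ex/Em 544/590 nm. MIC is the lowest concentration giving complete growth inhibition, taken from inhibition-versus-concentration plots.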"}},
  "note": "Calls of active or inactive are those of the source. No cut-off for these calls is given here.",
  "data": [
    {"molecule": "CCc1c(OC)cc2c(c1O)C(=O)C=C(OC)[C@@]2(O)C[C@@H](O)C(=O)OC", "values": [
      {"measurement": "Activity", "setting": "Verticillium albo-atrum [1]", "value": "inactive"},
      {"measurement": "Activity", "setting": "Alternaria longipes [2]", "value": "inactive"},
      {"measurement": "Activity", "setting": "Fusarium graminearum [3]", "value": "inactive"},
      {"measurement": "Activity", "setting": "Fusarium verticillioides [4]", "value": "inactive"},
      {"measurement": "Activity", "setting": "Fusarium oxysporum [5]", "value": "inactive"}
    ]},
    {"molecule": "CCc1c(OC)cc2c(c1O)C(=O)C[C@]1(OC)OC(=O)[C@H](O)C[C@@]21O", "values": [
      {"measurement": "Activity", "setting": "Verticillium albo-atrum [1]", "value": "inactive"},
      {"measurement": "Activity", "setting": "Alternaria longipes [2]", "value": "inactive"},
      {"measurement": "Activity", "setting": "Fusarium graminearum [3]", "value": "inactive"},
      {"measurement": "Activity", "setting": "Fusarium verticillioides [4]", "value": "inactive"},
      {"measurement": "Activity", "setting": "Fusarium oxysporum [5]", "value": "inactive"}
    ]},
    {"molecule": "COC(=O)Nc1nc2ccccc2[nH]1", "note": "[CARBENDAZIM]", "values": [
      {"measurement": "MIC", "setting": "Fusarium oxysporum [6]", "value": 0.63, "unit": "µg/mL"},
      {"measurement": "MIC", "setting": "Fusarium verticillioides [7]", "value": 0.63, "unit": "µg/mL"},
      {"measurement": "Activity", "setting": "Alternaria longipes [2]", "value": "inactive"},
      {"measurement": "MIC", "setting": "Verticillium albo-atrum [8]", "value": 0.63, "unit": "µg/mL"},
      {"measurement": "MIC", "setting": "Fusarium graminearum [9]", "value": 2.5, "unit": "µg/mL"}
    ]},
    {"molecule": "CCc1c(OC)cc2c(c1O)C(=O)C=C(OC)[C@@]21C[C@@H](O)C(=O)O1", "note": "[PERENNIPORIDE A]", "values": [
      {"measurement": "MIC", "setting": "Fusarium oxysporum [6]", "value": 10, "unit": "µg/mL"},
      {"measurement": "MIC", "setting": "Fusarium verticillioides [7]", "value": 20, "unit": "µg/mL"},
      {"measurement": "MIC", "setting": "Alternaria longipes [10]", "value": 10, "unit": "µg/mL"},
      {"measurement": "MIC", "setting": "Verticillium albo-atrum [8]", "value": 20, "unit": "µg/mL"},
      {"measurement": "MIC", "setting": "Fusarium graminearum [9]", "value": 20, "unit": "µg/mL"}
    ]},
    {"molecule": "CCc1c(OC)cc2c(c1O)C(=O)C[C@@]1(OC)O[C@@H](C(=O)OC)C[C@@]21O", "values": [
      {"measurement": "Activity", "setting": "Verticillium albo-atrum [1]", "value": "inactive"},
      {"measurement": "Activity", "setting": "Alternaria longipes [2]", "value": "inactive"},
      {"measurement": "Activity", "setting": "Fusarium graminearum [3]", "value": "inactive"},
      {"measurement": "Activity", "setting": "Fusarium verticillioides [4]", "value": "inactive"},
      {"measurement": "Activity", "setting": "Fusarium oxysporum [5]", "value": "inactive"}
    ]}
  ]
}
